Assay results taken from ChEMBL document CHEMBL3817745, “Structure-Activity Relationship for the 4(3H)-Quinazolinone Antibacterials” (J Med Chem, 2016).
Values after ≈ are worked out from the molar mass of the structure shown.

Experiments:
Staphylococcus aureus [1] = assay: Antibacterial activity against methicillin-resistant Staphylococcus aureus NRS70 incubated for 16 to 20 hrs by microdilution method; format: functional
Enterococcus faecium = assay: Antibacterial activity against Enterococcus faecium NCTC 7171 incubated for 16 to 20 hrs by microdilution method; format: functional
Method in brief: (§1)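 CLSI broth microdilution. 2-fold serial dilutions were made in cation-adjusted Mueller–Hinton broth, with 5% lysed horse blood added for Streptococcus strains, in triplicate. Inoculum 5×10^5 CFU/mL. Plates incubated 36 °C for 16–20 h. MIC taken as the lowest concentration visibly inhibiting growth.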

[2] = test system: Staphylococcus epidermidis; assay: Antibacterial activity against Staphylococcus epidermidis ATCC 35547 incubated for 16 to 20 hrs by microdilution method; format: functional; method in brief: as §1
Staphylococcus aureus [3] = assay: Antibacterial activity against mecA-positive multidrug resistant Staphylococcus aureus NRS120 incubated for 16 to 20 hrs by microdilution method; format: functional
Streptococcus oralis = assay: Antibacterial activity against Streptococcus oralis ATCC 9811 incubated for 16 to 20 hrs by microdilution method; format: functional; method in brief: as §1
Staphylococcus aureus [4] = assay: […] activity against methicillin-susceptible Staphylococcus aureus ATCC 29213; format: functional; details: read-out: MBC99.9
Staphylococcus aureus [5] = assay: Antibacterial activity against mecA-positive multidrug resistant Staphylococcus aureus COL NRS100 incubated for 16 to 20 hrs by microdilution method; format: functional
Enterococcus faecalis [6] = assay: Antibacterial activity against methicillin-susceptible Enterococcus faecalis ATCC 29212 incubated for 16 to 20 hrs by microdilution method; format: functional; method in brief: as §1
Klebsiella aerogenes = assay: Antibacterial activity against Enterobacter aerogenes ATCC 35029 incubated for 16 to 20 hrs by microdilution method; format: functional; method in brief: as §1
Staphylococcus aureus [7] = assay: […] activity against methicillin-resistant Staphylococcus aureus NRS70; format: functional; details: read-out: MBC99.9
Streptococcus pyogenes = assay: Antibacterial activity against Streptococcus pyogenes ATCC 49399 incubated for 16 to 20 hrs by microdilution method; format: functional; method in brief: as §1
Acinetobacter baumannii = assay: Antibacterial activity against Acinetobacter baumannii ATCC 17961 incubated for 16 to 20 hrs by microdilution method; format: functional; method in brief: as §1
Bacillus licheniformis = assay: Antibacterial activity against Bacillus licheniformis ATCC 12759 incubated for 16 to 20 hrs by microdilution method; format: functional; method in brief: as §1
Staphylococcus aureus [8] = assay: Bactericidal activity against methicillin-susceptible Staphylococcus aureus ATCC 29213 assessed as bacterial count at >=1 ug/ml (reference value: 1x10^6 CFU/ml); format: functional
Staphylococcus aureus [9] = assay: Antibacterial activity against methicillin resistant Staphylococcus aureus ATCC 27660 infected in ICR mouse model of peritonitis assessed as mouse survival at 5 mg/kg, iv administered at 30 mins and 4.5 hrs post infection measured for 48 hrs relative to control; format: functional
[10] = Hemolytic activity against human RBC at 64 ug/ml relative to control; format: ADME, cell-based, Erythrocyte; details: erythrocyte
Method in brief: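 Hemolysis was measured at a fixed 64 μg/mL on a 10% red-cell suspension from heparinized human blood. Triton-X served as the positive control, and results are given as percent hemolysis.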

HepG2 = assay: Cytotoxicity against human HepG2 cells incubated for 16 hrs by XTT assay; format: cell-based; details: HepG2, 16 h
Method in brief: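 HepG2 cells were tested with an XTT viability read-out, in triplicate. IC50 was obtained by nonlinear regression.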

Pseudomonas aeruginosa = assay: Antibacterial activity against Pseudomonas aeruginosa […] incubated for 16 to 20 hrs by microdilution method; format: functional; method in brief: as §1
Klebsiella pneumoniae = assay: Antibacterial activity against Klebsiella pneumoniae ATCC 700603 incubated for 16 to 20 hrs by microdilution method; format: functional; method in brief: as §1
Staphylococcus aureus [11] = assay: Antibacterial activity against methicillin-susceptible Staphylococcus aureus ATCC 29213 incubated for 16 to 20 hrs by microdilution method; format: functional
Staphylococcus aureus [12] = assay: […] activity against multidrug resistant Staphylococcus aureus ATCC 27660; format: functional; details: read-out: MBC99.9
Escherichia coli = assay: Antibacterial activity against Escherichia coli ATCC 25922 incubated for 16 to 20 hrs by microdilution method; format: functional; method in brief: as §1
Staphylococcus aureus [13] = assay: Antibacterial activity against vancomycin/methicillin-resistant Staphylococcus aureus VRS1 clinical isolate incubated for 16 to 20 hrs by microdilution method; format: functional
Mus musculus [14] = assay: AUC (0 to last) in ICR mouse peritonitis model infected with methicillin resistant Staphylococcus aureus ATCC 27660 at 10 mg/kg, iv administered as single dose measured up to 8 hrs by UPLC analysis; format: ADME, organism-based; set-up: dose 10 mg/kg, time 0 - last, route intravenous; details: in vivo, 8 h
Method in brief: (§2)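 Fast PK: female ICR mice (n = 2 per time point) given single tail-vein iv injection at 5, 10 or 20 mg/kg in 25% DMSO/65% propylene glycol/10% water (2.5, 5 or 10 mg/mL); terminal cardiac blood at 5 min, 40 min, 2, 4, 8 h; plasma analysed by UPLC with internal standard calibration.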

Bacillus cereus = assay: Antibacterial activity against Bacillus cereus ATCC 13061 incubated for 16 to 20 hrs by microdilution method; format: functional; method in brief: as §1
Enterococcus faecalis [15] = assay: Antibacterial activity against vancomycin-resistant Enterococcus faecalis 99 clinical isolate incubated for 16 to 20 hrs by microdilution method; format: functional
[16] = Protein binding in human plasma at 20 uM after 2 hrs by UPLC based equilibrium dialysis method; format: ADME, cell-free
Method in brief: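 Human plasma was tested by rapid equilibrium dialysis at a final compound concentration of 20 μM. Dialysis ran 2 h at 37 °C on an orbital shaker. Samples were quenched in acetonitrile with internal standard and quantified by UPLC with MRM detection. Triplicate, each measured in duplicate.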

Staphylococcus aureus [17] = assay: Antibacterial activity against mecA-positive multidrug resistant Staphylococcus aureus NRS119 incubated for 16 to 20 hrs by microdilution method; format: functional
Staphylococcus aureus [18] = assay: Antibacterial activity against mecA-positive methicillin/oxacillin/tetracycline-resistant Staphylococcus aureus ATCC 27660 incubated for 16 to 20 hrs by microdilution method; format: functional
[19] = Drug level in uninfected thighs of ICR mouse neutropenic thigh model of methicillin-resistant Staphylococcus aureus NRS70 infection at 20 mg/kg, sc tid administered every 8 hrs starting from 1 hr post infection and measured 7 hrs post last dose by UPLC analysis; format: ADME, organism-based; details: read-out: Drug uptake
Method in brief: (§3)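 Neutropenic thigh model (cyclophosphamide 200 mg/kg ip, NRS70 im), sc doses at 1, 9 and 17 h; at 24 h cardiac blood and uninfected thigh taken (n = 8 per group); thigh homogenate supernatant and plasma acetonitrile-quenched with internal standard, analysed by UPLC with MRM detection.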

Mus musculus [20] = assay: Terminal half life in ICR mouse peritonitis model infected with methicillin resistant Staphylococcus aureus ATCC 27660 at 10 mg/kg, po administered as single dose through gavage by UPLC analysis; format: ADME, organism-based; details: in vivo
Method in brief: (§4)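 Female ICR mice, single 10 mg/kg oral gavage in 25% DMSO/55% propylene glycol/20% PBS (2.5 mg/mL); n = 3 per time point; terminal blood 0.5–30 h; plasma protein-precipitated with acetonitrile containing internal standard, quantified by UPLC-UV or MRM against mouse-plasma calibration curve (0–50 μg/mL).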

Mus musculus [21] = assay: Tmax in ICR mouse peritonitis model infected with methicillin resistant Staphylococcus aureus ATCC 27660 at 10 mg/kg, po administered as single dose through gavage by UPLC analysis; format: ADME, organism-based; details: in vivo; method in brief: as §4
Mus musculus [22] = assay: T>MIC in ICR mouse at 10 mg/kg, iv administered as single dose by UPLC analysis
Mus musculus [23] = assay: Oral bioavailability in ICR mouse peritonitis model infected with methicillin resistant Staphylococcus aureus ATCC 27660 at 10 mg/kg administered as single dose through gavage by UPLC analysis; format: ADME, organism-based; details: in vivo; method in brief: as §4
Mus musculus [24] = assay: Cmax in ICR mouse peritonitis model infected with methicillin resistant Staphylococcus aureus ATCC 27660 at 10 mg/kg, po administered as single dose through gavage measured at 0.5 hrs post dose by UPLC analysis; format: ADME, organism-based; set-up: dose 10 mg/kg, route oral; details: in vivo; method in brief: as §4
Mus musculus [25] = assay: T>MIC in ICR mouse at 10 mg/kg, po administered as single dose through gavage by UPLC analysis
Mus musculus [26] = assay: Terminal half life in ICR mouse peritonitis model infected with methicillin resistant Staphylococcus aureus ATCC 27660 at 10 mg/kg, iv administered as single dose by UPLC analysis; format: ADME, organism-based; details: in vivo
Mus musculus [27] = assay: Volume of distribution in ICR mouse peritonitis model infected with methicillin resistant Staphylococcus aureus ATCC 27660 at 10 mg/kg, iv administered as single dose measured up to 24 hrs by UPLC analysis; format: ADME, organism-based; details: in vivo, 24 h
Mus musculus [28] = assay: AUC (0 to last) in ICR mouse peritonitis model infected with methicillin resistant Staphylococcus aureus ATCC 27660 at 10 mg/kg, po administered as single dose through gavage measured after 30 hrs by UPLC analysis; format: ADME, organism-based; set-up: dose 10 mg/kg, time 0 - last, route oral; details: in vivo, 30 h; method in brief: as §4
Mus musculus [29] = assay: AUC (0 to infinity) in ICR mouse peritonitis model infected with methicillin resistant Staphylococcus aureus ATCC 27660 at 10 mg/kg, iv administered as single dose by UPLC analysis; format: ADME, organism-based; set-up: dose 10 mg/kg, time infinity, route intravenous; details: in vivo
Mus musculus [30] = assay: AUC (0 to infinity) in ICR mouse peritonitis model infected with methicillin resistant Staphylococcus aureus ATCC 27660 at 10 mg/kg, po administered as single dose through gavage by UPLC analysis; format: ADME, organism-based; set-up: dose 10 mg/kg, route oral, time infinity; details: in vivo; method in brief: as §4
Mus musculus [31] = assay: Clearance in ICR mouse peritonitis model infected with methicillin resistant Staphylococcus aureus ATCC 27660 at 10 mg/kg, iv administered as single dose measured up to 8 hrs by UPLC analysis relative to hepatic blood flow; format: ADME, organism-based; details: in vivo; method in brief: as §2
[32] = Plasma concentration in ICR mouse neutropenic thigh model of methicillin-resistant Staphylococcus aureus NRS70 infection at 20 mg/kg, sc tid administered every 8 hrs starting from 1 hr post infection and measured 7 hrs post last dose by UPLC analysis; format: ADME, organism-based; method in brief: as §3
[33] = Solubility of compound in water; format: physicochemical; details: buffer

C#Cc1ccc(/C=C/c2nc3ccccc3c(=O)n2-c2cccc(C(=O)O)c2)cc1
MIC (Staphylococcus aureus [1]): 0.03 mg/L (≈ 0.0764 µM)
MIC (Enterococcus faecium): > 128 mg/L
MIC [2]: 0.008 mg/L (≈ 0.0204 µM)
MIC (Staphylococcus aureus [3]): 0.5 mg/L (≈ 1.27 µM)
MIC (Streptococcus oralis): 128 mg/L (≈ 326 µM)
MBC (Staphylococcus aureus [4]): 0.125 mg/L (≈ 0.319 µM)
MIC (Staphylococcus aureus [5]): 0.25 mg/L (≈ 0.637 µM)
MIC (Enterococcus faecalis [6]): > 128 mg/L
MIC (Klebsiella aerogenes): ≥ 16 mg/L
MBC (Staphylococcus aureus [7]): 0.5 mg/L (≈ 1.27 µM)
MIC (Streptococcus pyogenes): 128 mg/L (≈ 326 µM)
MIC (Acinetobacter baumannii): ≥ 16 mg/L
MIC (Bacillus licheniformis): 128 mg/L (≈ 326 µM)
Activity (Staphylococcus aureus [8]): <=500 CFU/ml
Efficacy (Staphylococcus aureus [9]): >50%
Activity [10]: < 1%
IC50 (HepG2): 82 mg/L (≈ 209 µM)
MIC (Pseudomonas aeruginosa): ≥ 16 mg/L
MIC (Klebsiella pneumoniae): ≥ 16 mg/L
MIC (Staphylococcus aureus [11]): 0.03 mg/L (≈ 0.0764 µM)
MBC (Staphylococcus aureus [12]): 1 mg/L (≈ 2.55 µM)
MIC (Escherichia coli): ≥ 16 mg/L
MIC (Staphylococcus aureus [13]): 0.5 mg/L (≈ 1.27 µM)
AUClast (Mus musculus [14]): 1540 µg·min/mL
MIC (Bacillus cereus): 128 mg/L (≈ 326 µM)
MIC (Enterococcus faecalis [15]): 128 mg/L (≈ 326 µM)
PPB [16]: 99.6%
MIC (Staphylococcus aureus [17]): 0.06 mg/L (≈ 0.153 µM)
MIC (Staphylococcus aureus [18]): 0.06 mg/L (≈ 0.153 µM)

C#Cc1ccc(/C=C/c2nc3ccccc3c(=O)n2-c2cccc(C(=O)[O-])c2)cc1.[Na+]
concentration at 7 h [19]: 0.22 µg/mL
beta t1/2 (Mus musculus [20]): 6.6 h
Tmax (Mus musculus [21]): 0.5 h
T>MIC (Mus musculus [22]): 24 h
F (Mus musculus [23]): 37%
Cmax (Mus musculus [24]): 2.7 µg/mL
T>MIC (Mus musculus [25]): 30 h
beta t1/2 (Mus musculus [26]): 6.5 h
Vd (Mus musculus [27]): 3.58 L/kg
AUClast (Mus musculus [28]): 552 µg·min/mL
AUC (Mus musculus [29]): 1570 µg·min/mL
AUC (Mus musculus [30]): 582 µg·min/mL
CL (Mus musculus [31]): < 10%
concentration at 7 h [32]: 2.43 µg/mL
solubility [33]: 1.5 mg/mL
